Calls of active or inactive are those of the source. The rule behind the calls is not given here.
Key:
Cytochrome P450 3A4 = Cytochrome P450 3A4 (Homo sapiens, UniProt P08684); experiment: Inhibition of CYP3A4 using testosterone as substrate; type: ADME
Procedure, shortened: (§1)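 Reversible inhibition of CYP isozymes in human liver microsomes, each isozyme with a single probe substrate. CYP3A4 tested with both testosterone and midazolam. IC50 determined.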

Caco-2 = experiment: Apparent permeability from apical to basolateral side in human Caco2 cells; type: ADME, cell-based
Homo sapiens [1] = species: Homo sapiens; experiment: Inhibition of human nicotinic acetylcholine receptor bungarotoxin binding site at 10 uM by radioligand displacement assay
Procedure, shortened: (§2)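 Single concentration of 10 μM, tested in duplicate in a contract panel of 68 in vitro enzyme and receptor binding assays covering common adverse CNS, cardiovascular, pulmonary and genotoxic targets.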

Rattus norvegicus [2] = experiment: Dose normalised AUC in Sprague-Dawley rat at 1 mg/kg, iv; type: ADME, organism-based; design: dose 1 mg/kg, route intravenous; details: in vivo
Procedure, shortened: (§3)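 Sprague-Dawley rats given a single 1 mg/kg bolus, intravenous or oral. Plasma PK parameters (AUC, dose-normalised AUC, half-life, clearance, Vss, Cmax, Tmax, oral bioavailability) derived from plasma levels.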

[3] = target: Melatonin receptor type 1A (Homo sapiens) (UniProt P48039); experiment: Inhibition of human MT1 receptor at 10 uM by radioligand displacement assay
Procedure, shortened: (§4)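 LeadProfilingScreen panel of 68 in vitro enzyme and receptor assays. Compound tested at 10 μM in duplicate.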

[4] = target: Adenosine receptor A1 (Homo sapiens) (UniProt P30542); experiment: Inhibition of human adenosine A1 receptor at 10 uM by radioligand displacement assay; procedure, shortened: as §4
Cytochrome P450 1A2 = Cytochrome P450 1A2 (Homo sapiens, UniProt P05177); experiment: Inhibition of CYP1A2; type: ADME; procedure, shortened: as §1
Rattus norvegicus [5] = species: Rattus norvegicus; experiment: Inhibition of rat Rolipram binding site at 10 uM by radioligand displacement assay
Procedure, shortened: (§5)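 Single concentration of 10 μM, tested in duplicate as part of a contracted panel of 68 in vitro enzyme and receptor assays. The panel covers common adverse CNS, cardiovascular, pulmonary and genotoxic targets.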

[6] = Half life in Sprague-Dawley rat at 1 mg/kg, iv; type: ADME, organism-based; design: dose 1 mg/kg, route intravenous; details: in vivo; procedure, shortened: as §3
Mus musculus [7] = experiment: Neuroprotective activity in SOD1 G93A mutant B6SJL mouse ALS model assessed as life extension at 20 mg/kg administered qd for 1 week relative to untreated control; type: functional
[8] = target: Beta-2 adrenergic receptor (Homo sapiens) (UniProt P07550); experiment: Inhibition of human beta2 adrenergic receptor at 10 uM by radioligand displacement assay; procedure, shortened: as §4
Homo sapiens [9] = species: Homo sapiens; experiment: Inhibition of human dopamine […] receptor at 10 uM by radioligand displacement assay; procedure, shortened: as §5
[10] = test system: Superoxide dismutase [Cu-Zn] (Homo sapiens), P00441 [G94A]; experiment: Inhibition of SOD1 G93A mutant aggregation-induced cytotoxicity in rat PC12 cells assessed as cell viability incubated for 24 hrs and measured 72 hrs post compound dose by cytotoxicity protection assay; type: cell-based; details: PC-12
Procedure, shortened: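 PC12 cells expressing G93A SOD1-YFP fusion seeded 15000 cells/well, grown 24 h before dosing. 12-point dose response, top 32 μM, twofold dilutions. After 24 h, MG132 added (100 nM final). Viability measured 48 h later with Calcein-AM (1 μM final, 20 min, room temperature) fluorescence. EC50 derived from dose-response.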

[11] = target: Glutamate NMDA receptor (Rattus norvegicus) (UniProt P35439+Q00959+Q00960+Q00961+Q62645+Q8VHN2+Q9R1M7); experiment: Inhibition of rat NMDA receptor glutamate and glycine binding site at 10 uM by radioligand displacement assay; type: protein-complex assay; procedure, shortened: as §5
[12] = target: D(1A) dopamine receptor (Homo sapiens) (UniProt P21728); experiment: Inhibition of human dopamine D1 receptor at 10 uM by radioligand displacement assay; procedure, shortened: as §4
[13] = target: Estrogen receptor (Homo sapiens) (UniProt P03372); experiment: Inhibition of human estrogen receptor-alpha at 10 uM by radioligand displacement assay; procedure, shortened: as §5
[14] = target: Endothelin receptor type B (Homo sapiens) (UniProt P24530); experiment: Inhibition of human endothelin ETB at 10 uM by radioligand displacement assay; procedure, shortened: as §5
[15] = target: Delta-type opioid receptor (Homo sapiens) (UniProt P41143); experiment: Inhibition of human delta-type opioid receptor at 10 uM by radioligand displacement assay; procedure, shortened: as §4
Rattus norvegicus [16] = species: Rattus norvegicus; experiment: Inhibition of rat imidazoline I2 receptor at 10 uM by radioligand displacement assay; procedure, shortened: as §5
[17] = target: Histamine H3 receptor (Homo sapiens) (UniProt Q9Y5N1); experiment: Inhibition of human histamine H3 receptor at 10 uM by radioligand displacement assay; procedure, shortened: as §5
Rattus norvegicus [18] = species: Rattus norvegicus; experiment: Inhibition of rat kainate receptor glutamate binding site at 10 uM by radioligand displacement assay; procedure, shortened: as §5
Rattus norvegicus [19] = species: Rattus norvegicus; experiment: Inhibition of rat GABAA receptor muscimol site at 10 uM by radioligand displacement assay; procedure, shortened: as §5
Mus musculus [20] = experiment: Neuroprotective activity in SOD1 G93A mutant B6SJL mouse ALS model assessed as life extension at 10 mg/kg administered qd for 1 week (reference value: 125.7 +/- 4.9 days); type: functional
[21] = target: Muscarinic acetylcholine receptor M1 (Homo sapiens) (UniProt P11229); experiment: Inhibition of human muscarinic M1 receptor at 10 uM by radioligand displacement assay; procedure, shortened: as §5
[22] = Plasma concentration in B6SJL mouse at 300 mg/kg after 6 hrs by mass spectrometry; type: ADME, organism-based; design: dose 300 mg/kg
Procedure, shortened: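 Single 300 mg/kg bolus i.p. injection in B6SJL mice; blood and brain collected at 0, 1, 3, 6, 12 and 24 h, flash frozen in liquid nitrogen and stored at -80 °C. Samples analysed by mass spectrometry with ESI ionization in MRM mode.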

[23] = test system: Superoxide dismutase [Cu-Zn] (Homo sapiens), P00441 [G94A]; experiment: Inhibition of SOD1 G93A mutant aggregation-induced cytotoxicity in human HEK293 cells by cytotoxicity protection assay; type: cell-based
[24] = target: Kappa-type opioid receptor (Homo sapiens) (UniProt P41145); experiment: Inhibition of human kappa-type opioid receptor at 10 uM by radioligand displacement assay; procedure, shortened: as §5
hERG = hERG (Homo sapiens, UniProt Q12809); experiment: Inhibition of human ERG at 10 uM by radioligand displacement assay; procedure, shortened: as §4
[25] = target: Neuropeptide Y receptor type 2 (Homo sapiens) (UniProt P49146); experiment: Inhibition of human Neuropeptide Y Y2 receptor at 10 uM by radioligand displacement assay; procedure, shortened: as §2
[26] = target: Muscarinic acetylcholine receptor M3 (Homo sapiens) (UniProt P20309); experiment: Inhibition of human muscarinic M3 receptor at 10 uM by radioligand displacement assay; procedure, shortened: as §5
[27] = target: Sodium-dependent serotonin transporter (Homo sapiens) (UniProt P31645); experiment: Inhibition of human serotonin transporter at 10 uM by radioligand displacement assay; procedure, shortened: as §5
[28] = Clearance in Sprague-Dawley rat at 1 mg/kg, iv; type: ADME, organism-based; design: dose 1 mg/kg, route intravenous; details: in vivo; procedure, shortened: as §3
[29] = target: B2 bradykinin receptor (Homo sapiens) (UniProt P30411); experiment: Inhibition of human bradykinin B2 receptor at 10 uM by radioligand displacement assay; procedure, shortened: as §4
[30] = target: L-type calcium channel, benzothiazepine site (Rattus norvegicus, UniProt P22002+P27732+Q02485); experiment: Inhibition of rat calcium channel L-type, benzothiazepine site at 10 uM by radioligand displacement assay; procedure, shortened: as §5
[31] = target: Alpha-1A adrenergic receptor (Rattus norvegicus) (UniProt P43140); experiment: Inhibition of rat adrenergic alpha1A receptor at 10 uM by radioligand displacement assay; procedure, shortened: as §5

Chain of Superoxide dismutase [Cu-Zn] (Homo sapiens), P00441 [G94A] (P00441 whole entry G94A, the tested form may be a part): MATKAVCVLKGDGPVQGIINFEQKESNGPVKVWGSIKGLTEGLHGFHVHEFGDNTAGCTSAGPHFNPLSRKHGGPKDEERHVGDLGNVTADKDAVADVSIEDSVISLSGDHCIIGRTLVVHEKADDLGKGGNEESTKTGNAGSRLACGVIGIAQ
Chain of D(1A) dopamine receptor (Homo sapiens) (P21728 whole entry): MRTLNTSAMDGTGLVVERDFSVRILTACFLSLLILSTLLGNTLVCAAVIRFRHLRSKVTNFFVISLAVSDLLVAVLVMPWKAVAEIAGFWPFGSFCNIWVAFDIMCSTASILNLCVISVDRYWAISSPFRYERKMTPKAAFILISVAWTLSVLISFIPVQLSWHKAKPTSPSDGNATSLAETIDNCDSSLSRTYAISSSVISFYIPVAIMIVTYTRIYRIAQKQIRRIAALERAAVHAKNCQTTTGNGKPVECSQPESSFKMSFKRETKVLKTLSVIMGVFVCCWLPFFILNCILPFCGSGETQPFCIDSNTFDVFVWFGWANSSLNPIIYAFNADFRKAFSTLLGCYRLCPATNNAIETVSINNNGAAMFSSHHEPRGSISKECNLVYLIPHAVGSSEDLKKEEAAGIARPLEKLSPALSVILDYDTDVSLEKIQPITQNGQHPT
Chain of Kappa-type opioid receptor (Homo sapiens) (P41145 whole entry): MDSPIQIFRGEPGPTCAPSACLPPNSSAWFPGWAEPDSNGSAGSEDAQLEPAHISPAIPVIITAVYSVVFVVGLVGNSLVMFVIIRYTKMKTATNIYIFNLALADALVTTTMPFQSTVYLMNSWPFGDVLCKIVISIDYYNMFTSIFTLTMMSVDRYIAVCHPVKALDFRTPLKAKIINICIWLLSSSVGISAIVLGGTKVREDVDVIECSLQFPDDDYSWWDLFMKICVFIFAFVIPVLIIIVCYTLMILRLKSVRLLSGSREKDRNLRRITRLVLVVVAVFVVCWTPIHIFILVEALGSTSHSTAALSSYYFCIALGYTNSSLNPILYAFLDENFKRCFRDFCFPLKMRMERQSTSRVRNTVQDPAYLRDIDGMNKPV
Chain of Sodium-dependent serotonin transporter (Homo sapiens) (P31645 whole entry, looked up): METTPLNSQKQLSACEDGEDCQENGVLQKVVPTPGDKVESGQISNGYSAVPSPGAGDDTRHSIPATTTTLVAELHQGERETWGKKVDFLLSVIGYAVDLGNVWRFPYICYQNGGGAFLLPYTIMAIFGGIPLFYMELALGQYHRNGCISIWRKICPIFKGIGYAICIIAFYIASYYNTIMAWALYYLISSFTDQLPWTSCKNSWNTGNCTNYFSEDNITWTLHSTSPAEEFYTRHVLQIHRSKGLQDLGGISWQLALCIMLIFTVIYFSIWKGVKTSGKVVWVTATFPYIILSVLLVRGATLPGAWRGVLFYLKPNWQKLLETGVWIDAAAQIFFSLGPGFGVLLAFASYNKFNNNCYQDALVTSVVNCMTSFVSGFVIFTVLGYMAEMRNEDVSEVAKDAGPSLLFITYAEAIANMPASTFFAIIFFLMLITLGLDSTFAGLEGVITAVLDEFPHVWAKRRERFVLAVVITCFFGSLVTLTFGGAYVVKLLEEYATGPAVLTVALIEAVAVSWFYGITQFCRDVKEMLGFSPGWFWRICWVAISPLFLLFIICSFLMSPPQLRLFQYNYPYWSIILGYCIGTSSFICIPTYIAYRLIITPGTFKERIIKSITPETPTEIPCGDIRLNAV
Chain of Cytochrome P450 3A4 (P08684 whole entry): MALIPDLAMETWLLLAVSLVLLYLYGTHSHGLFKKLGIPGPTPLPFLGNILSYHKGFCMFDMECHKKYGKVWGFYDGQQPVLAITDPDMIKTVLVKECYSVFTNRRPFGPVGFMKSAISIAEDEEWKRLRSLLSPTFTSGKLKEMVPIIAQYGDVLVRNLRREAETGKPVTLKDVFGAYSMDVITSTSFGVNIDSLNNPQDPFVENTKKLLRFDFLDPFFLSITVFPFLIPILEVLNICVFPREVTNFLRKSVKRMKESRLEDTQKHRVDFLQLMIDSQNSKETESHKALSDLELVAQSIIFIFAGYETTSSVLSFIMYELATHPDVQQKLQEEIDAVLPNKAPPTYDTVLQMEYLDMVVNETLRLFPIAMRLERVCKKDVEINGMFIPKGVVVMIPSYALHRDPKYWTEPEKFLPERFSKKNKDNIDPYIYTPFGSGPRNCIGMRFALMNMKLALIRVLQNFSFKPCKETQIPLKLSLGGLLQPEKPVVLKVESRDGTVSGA
Chain of Beta-2 adrenergic receptor (Homo sapiens) (P07550 whole entry, looked up): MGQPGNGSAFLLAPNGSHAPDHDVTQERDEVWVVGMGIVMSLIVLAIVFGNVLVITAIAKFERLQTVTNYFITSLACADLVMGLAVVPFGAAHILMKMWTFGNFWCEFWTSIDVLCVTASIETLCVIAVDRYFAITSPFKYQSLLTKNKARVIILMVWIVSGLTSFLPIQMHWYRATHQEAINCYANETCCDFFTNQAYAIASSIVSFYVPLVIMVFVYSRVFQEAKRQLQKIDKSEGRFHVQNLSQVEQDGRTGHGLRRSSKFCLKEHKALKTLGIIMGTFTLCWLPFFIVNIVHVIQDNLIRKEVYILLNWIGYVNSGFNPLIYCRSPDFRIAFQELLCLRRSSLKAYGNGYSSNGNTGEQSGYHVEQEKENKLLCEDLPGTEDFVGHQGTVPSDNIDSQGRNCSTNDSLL
Chain of Muscarinic acetylcholine receptor M1 (Homo sapiens) (P11229 whole entry): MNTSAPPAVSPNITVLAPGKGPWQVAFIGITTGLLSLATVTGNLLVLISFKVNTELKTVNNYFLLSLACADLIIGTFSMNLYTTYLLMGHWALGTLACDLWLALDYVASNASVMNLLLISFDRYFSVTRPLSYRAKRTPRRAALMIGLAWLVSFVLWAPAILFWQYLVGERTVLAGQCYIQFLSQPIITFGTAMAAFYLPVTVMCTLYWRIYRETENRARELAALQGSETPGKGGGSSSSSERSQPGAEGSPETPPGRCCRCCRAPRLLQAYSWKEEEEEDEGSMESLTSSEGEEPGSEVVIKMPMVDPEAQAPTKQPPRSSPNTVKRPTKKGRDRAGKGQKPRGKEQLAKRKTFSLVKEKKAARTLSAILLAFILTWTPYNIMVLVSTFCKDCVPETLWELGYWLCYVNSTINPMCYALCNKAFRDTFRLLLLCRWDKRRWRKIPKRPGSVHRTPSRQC
Chain of B2 bradykinin receptor (Homo sapiens) (P30411 whole entry): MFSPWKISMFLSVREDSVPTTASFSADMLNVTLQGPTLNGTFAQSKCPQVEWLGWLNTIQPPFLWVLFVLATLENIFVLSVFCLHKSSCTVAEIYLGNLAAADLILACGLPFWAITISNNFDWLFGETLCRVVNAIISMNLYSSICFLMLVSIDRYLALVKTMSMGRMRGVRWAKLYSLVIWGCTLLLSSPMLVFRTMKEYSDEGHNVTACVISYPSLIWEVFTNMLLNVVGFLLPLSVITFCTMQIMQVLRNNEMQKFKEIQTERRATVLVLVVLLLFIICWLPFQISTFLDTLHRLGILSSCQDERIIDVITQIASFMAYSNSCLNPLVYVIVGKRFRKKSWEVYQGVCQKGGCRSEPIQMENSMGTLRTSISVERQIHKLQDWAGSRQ
Chain of hERG (Q12809 whole entry): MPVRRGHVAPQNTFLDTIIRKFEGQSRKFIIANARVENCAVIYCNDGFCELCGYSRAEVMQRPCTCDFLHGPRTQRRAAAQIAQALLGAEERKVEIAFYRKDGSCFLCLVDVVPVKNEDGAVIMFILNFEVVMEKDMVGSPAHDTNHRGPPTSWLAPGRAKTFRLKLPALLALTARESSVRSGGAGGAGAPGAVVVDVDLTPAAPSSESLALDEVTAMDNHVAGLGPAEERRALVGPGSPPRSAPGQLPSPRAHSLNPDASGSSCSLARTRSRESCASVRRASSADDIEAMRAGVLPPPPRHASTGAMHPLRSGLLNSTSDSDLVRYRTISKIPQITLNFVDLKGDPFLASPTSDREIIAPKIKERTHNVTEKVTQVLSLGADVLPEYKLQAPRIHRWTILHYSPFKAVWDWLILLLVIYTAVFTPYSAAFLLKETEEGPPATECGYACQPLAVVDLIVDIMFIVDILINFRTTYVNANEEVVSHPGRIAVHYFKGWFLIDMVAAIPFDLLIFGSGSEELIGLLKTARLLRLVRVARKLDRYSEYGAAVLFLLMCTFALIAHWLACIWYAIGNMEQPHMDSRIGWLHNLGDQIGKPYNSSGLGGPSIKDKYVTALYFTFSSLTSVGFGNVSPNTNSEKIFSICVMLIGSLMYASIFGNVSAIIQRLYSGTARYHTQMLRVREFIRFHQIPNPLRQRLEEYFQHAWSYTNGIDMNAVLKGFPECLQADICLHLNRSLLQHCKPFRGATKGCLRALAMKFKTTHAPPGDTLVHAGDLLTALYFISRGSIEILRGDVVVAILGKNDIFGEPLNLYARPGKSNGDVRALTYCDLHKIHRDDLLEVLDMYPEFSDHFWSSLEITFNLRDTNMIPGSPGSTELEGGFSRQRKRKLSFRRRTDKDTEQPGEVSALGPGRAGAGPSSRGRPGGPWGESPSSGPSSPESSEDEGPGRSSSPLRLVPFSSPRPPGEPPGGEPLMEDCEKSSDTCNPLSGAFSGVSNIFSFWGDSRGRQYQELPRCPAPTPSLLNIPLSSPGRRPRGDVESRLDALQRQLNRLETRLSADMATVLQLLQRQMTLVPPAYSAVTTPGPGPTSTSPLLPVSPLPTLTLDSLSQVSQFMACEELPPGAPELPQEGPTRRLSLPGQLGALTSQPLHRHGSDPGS
Chain of Endothelin receptor type B (Homo sapiens) (P24530 whole entry): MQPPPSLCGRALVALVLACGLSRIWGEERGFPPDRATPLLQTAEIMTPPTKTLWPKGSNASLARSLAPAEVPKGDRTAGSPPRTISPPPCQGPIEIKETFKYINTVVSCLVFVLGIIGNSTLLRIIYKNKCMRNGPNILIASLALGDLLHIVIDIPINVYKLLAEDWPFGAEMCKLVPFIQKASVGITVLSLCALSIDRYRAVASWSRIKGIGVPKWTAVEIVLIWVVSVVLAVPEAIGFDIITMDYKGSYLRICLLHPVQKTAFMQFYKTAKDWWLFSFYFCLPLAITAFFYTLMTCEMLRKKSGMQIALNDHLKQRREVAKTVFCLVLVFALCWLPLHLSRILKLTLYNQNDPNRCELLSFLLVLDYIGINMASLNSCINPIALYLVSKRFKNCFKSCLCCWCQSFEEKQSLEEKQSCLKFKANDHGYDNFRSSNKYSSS

O=c1cc(COc2cc(Cl)cc(Cl)c2)[nH][nH]1
IC50 (Cytochrome P450 3A4): > 50 µM
Papp (Caco-2): 36.7 ×10⁻⁶ cm/s
inhibition (Homo sapiens [1]): 6%
AUC/dose (Rattus norvegicus [2]): 184 ng·h/mL/mg/kg
inhibition [3]: 3%
inhibition [4]: 15%
IC50 (Cytochrome P450 1A2): > 50 µM
inhibition (Rattus norvegicus [5]): -2%
half-life [6]: 2.1 h
Activity (Mus musculus [7]): 13.3%
inhibition [8]: -2%
inhibition (Homo sapiens [9]): 14%
Activity [10]: 100%
inhibition [11]: 5%
inhibition [12]: 3%
inhibition [13]: 10%
inhibition [14]: 0%
inhibition [15]: 25%
inhibition (Rattus norvegicus [16]): 12%
inhibition [17]: 15%
inhibition (Rattus norvegicus [18]): 24%
inhibition (Rattus norvegicus [19]): 1%
Survival (Mus musculus [20]): 135 days
inhibition [21]: 2%
concentration at 6 h [22]: 347 µM
inhibition [23]: Active
inhibition [24]: -9%
inhibition at 10 µM (hERG): -7%
inhibition [25]: 6%
inhibition [26]: -4%
inhibition [27]: -6%
clearance [28]: 92 mL/min/kg
inhibition [29]: -10%
inhibition at 10 µM [30]: -2%
inhibition [31]: -2%
